Measurements: ChEMBL document CHEMBL4359881, “Novel antiacanthamoebic compounds belonging to quinazolinones” (Eur J Med Chem, 2019)
Activity calls are given as the source filed them. The rule behind the calls is not given here.

Tests used:
Acanthamoeba castellanii [1] = assay: (§1) Antiamoebic activity against Acanthamoeba castellanii T4 genotype ATCC 50492 infected in human HaCaT cells assessed as reduction in amoeba-induced host cell cytopathogenicity at 100 ug/ml preincubated with amoeba for 2 hrs followed by incubation of suspension with host cell for 24 hrs by LDH release assay; format: functional, organism-based
How it was run: (§2)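 Amoebae were pretreated with compound for 2 h at 30 °C, pelleted at 3000g for 5 min, and resuspended in fresh RPMI-1640 to remove compound. They were then added to HaCaT monolayers for 24 h at 37 °C in 5% CO2. Supernatant LDH was read at 492 nm. % cytotoxicity was calculated against untreated and 0.1% Triton X-100 lysed cells. Duplicates; mean ± SE.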

Acanthamoeba castellanii [2] = assay: Inhibition of Acanthamoeba castellanii T4 genotype ATCC 50492 excystation at 100 ug/ml incubated with pre-formed cysts for 72 hrs by hemocytometric method; format: functional, organism-based
How it was run: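 Cysts were formed by plating 1×10^6 trophozoites on 1.5% non-nutrient agar at 30 °C for up to 2 weeks, then scraped into PBS. 1×10^5 cysts were incubated with compound in PYG at 30 °C for 72 h, and emerging trophozoites were counted by hemocytometer. Duplicates; mean ± SE; two-tailed two-sample t-test.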

Acanthamoeba castellanii [3] = assay: Antiamoebic activity against Acanthamoeba castellanii T4 genotype ATCC 50492 trophozites assessed as reduction in viable cells at 100 ug/ml incubated for 24 hrs by trypan blue staining based hemocytometric method relative to control; format: functional; conditions: T4 genotype ATCC 50492, 24 h
How it was run: (§3)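 Trophozoites from PYG cultures at 30 °C were detached on ice and resuspended in PBS. They were exposed at 5×10^5 per well in RPMI-1640 at 30 °C for 24 h, stained with 0.1% Trypan blue for 5 min, and unstained cells were counted by hemocytometer. Untreated cells were the negative control and chlorhexidine the positive control. Significance was tested against methanol solvent. Duplicates; mean ± SE.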

HaCaT [4] = assay: Cytotoxicity against human HaCaT cells at 100 ug/ml incubated for 24 hrs by LDH release assay; format: cell-based
How it was run: (§4)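 HaCaT keratinocytes were grown in RPMI-1640 with 10% FBS and Nu-serum and seeded to a monolayer over 24 h. Compound was applied for 24 h at 37 °C in 5% CO2, and LDH in the supernatant was measured. Medium alone gave the baseline and 0.1% Triton X-100 gave total lysis. Duplicates; mean ± SE.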

Acanthamoeba castellanii [5] = assay: Antiamoebic activity against Acanthamoeba castellanii T4 genotype ATCC 50492 trophozites assessed as reduction in viable cells at 50 ug/ml incubated for 24 hrs by trypan blue staining based hemocytometric method relative to control; format: functional; conditions: T4 genotype ATCC 50492, 24 h; how it was run: as §3
Acanthamoeba castellanii [6] = assay: as §1, with “assay relative to control” for “assay”; format: functional; conditions: T4 genotype ATCC 50492, HaCaT; how it was run: as §2
Acanthamoeba castellanii [7] = assay: Antiamoebic activity against Acanthamoeba castellanii T4 genotype ATCC 50492 assessed as increase in surface disintegration at 100 ug/ml incubated for 2 hrs by FE-SEM analysis; format: functional, organism-based
How it was run: (§5)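 Trophozoites were treated with compound, then fixed on glass coverslips in 2.5% glutaraldehyde in PBS at 4 °C for 2 h. Samples were dehydrated through 50–100% ethanol, air-dried and sputter-coated with platinum. Surface morphology was imaged by FESEM at several scales, with untreated amoebae for comparison.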

Acanthamoeba castellanii [8] = assay: Antiamoebic activity against Acanthamoeba castellanii T4 genotype ATCC 50492 assessed as increase in pore formation at 100 ug/ml incubated for 2 hrs by FE-SEM analysis; format: functional, organism-based; how it was run: as §5
Acanthamoeba castellanii [9] = assay: Inhibition of Acanthamoeba castellanii T4 genotype ATCC 50492 trophozites encystation at 100 ug/ml incubated for 72 hrs by hemocytometric method; format: functional, organism-based
How it was run: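 5×10^5 trophozoites in PBS were pretreated with compound for 15 min at room temperature. They were then transferred into encystation medium (50 mM MgCl2, 10% glucose) at 30 °C for 72 h. Trophozoites were lysed with 0.25% SDS for 10 min, and SDS-resistant cysts were counted by hemocytometer. Duplicates; mean ± SE; two-tailed t-test.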

HaCaT [10] = assay: Cytotoxicity against human HaCaT cells at 100 ug/ml incubated for 24 hrs by LDH release assay relative to control; format: cell-based; how it was run: as §4
Acanthamoeba castellanii [11] = assay: Antiamoebic activity against Acanthamoeba castellanii T4 genotype ATCC 50492 trophozites assessed as reduction in viable cells at 100 ug/ml incubated for 24 hrs by trypan blue staining based hemocytometric method; format: functional, organism-based; how it was run: as §3

Cc1cccc2c(=O)n(-c3cccc(Cl)c3)cnc12
inhibition (Acanthamoeba castellanii [1]): Active
inhibition (Acanthamoeba castellanii [2]): Active
inhibition at 100 µg/mL (Acanthamoeba castellanii [3]): > 50%
Activity (HaCaT [4]): Non-Toxic
inhibition at 50 µg/mL (Acanthamoeba castellanii [5]): > 50%

Cc1cccc2c(=O)n(-c3ccc(Cl)cc3)cnc12
inhibition (Acanthamoeba castellanii [1]): Active
inhibition (Acanthamoeba castellanii [2]): Active
inhibition at 100 µg/mL (Acanthamoeba castellanii [3]): > 50%
Activity (HaCaT [4]): Non-Toxic
inhibition at 50 µg/mL (Acanthamoeba castellanii [5]): > 50%

Cc1cccc2c(=O)n(-c3ccc(I)cc3)cnc12
inhibition (Acanthamoeba castellanii [2]): Active
inhibition at 100 µg/mL (Acanthamoeba castellanii [6]): 100%
inhibition at 100 µg/mL (Acanthamoeba castellanii [3]): > 50%
Activity (HaCaT [4]): Non-Toxic
inhibition at 50 µg/mL (Acanthamoeba castellanii [5]): > 60%

Cc1ccc(-n2cnc3c(C)cccc3c2=O)cc1
inhibition (Acanthamoeba castellanii [1]): Active
inhibition (Acanthamoeba castellanii [2]): Active
inhibition at 100 µg/mL (Acanthamoeba castellanii [3]): > 50%
Activity (HaCaT [4]): Non-Toxic
Activity (Acanthamoeba castellanii [7]): Active
Activity (Acanthamoeba castellanii [8]): Active
inhibition at 50 µg/mL (Acanthamoeba castellanii [5]): > 50%

Cc1ccccc1-n1cnc2c(C)cccc2c1=O
inhibition (Acanthamoeba castellanii [2]): Active
inhibition at 100 µg/mL (Acanthamoeba castellanii [6]): 100%
inhibition at 100 µg/mL (Acanthamoeba castellanii [3]): > 50%
Activity (HaCaT [4]): Non-Toxic
inhibition (Acanthamoeba castellanii [9]): Active
inhibition at 50 µg/mL (Acanthamoeba castellanii [5]): > 50%

COc1ccc(OC)c(-n2cnc3c(C)cccc3c2=O)c1
inhibition (Acanthamoeba castellanii [1]): Active
inhibition (Acanthamoeba castellanii [2]): Active
inhibition at 100 µg/mL (Acanthamoeba castellanii [3]): > 50%
Activity (HaCaT [4]): Non-Toxic
inhibition at 50 µg/mL (Acanthamoeba castellanii [5]): > 50%

N=C(NCCCCCCNC(=N)NC(=N)Nc1ccc(Cl)cc1)NC(=N)Nc1ccc(Cl)cc1
inhibition (Acanthamoeba castellanii [2]): Active

CSc1cccc(-n2cnc3c(C)cccc3c2=O)c1
inhibition (Acanthamoeba castellanii [1]): Active
inhibition (Acanthamoeba castellanii [2]): Active
inhibition at 100 µg/mL (Acanthamoeba castellanii [3]): > 50%
Activity (HaCaT [4]): Non-Toxic
inhibition at 50 µg/mL (Acanthamoeba castellanii [5]): > 50%

Cc1cccc2c(=O)n(-c3ccccc3I)cnc12
inhibition (Acanthamoeba castellanii [2]): Active
Activity (HaCaT [10]): 8%
inhibition at 100 µg/mL (Acanthamoeba castellanii [6]): 100%
inhibition at 100 µg/mL (Acanthamoeba castellanii [3]): > 80%
inhibition (Acanthamoeba castellanii [9]): Active
inhibition at 50 µg/mL (Acanthamoeba castellanii [5]): > 60%

COc1ccc(-n2cnc3c(C)cccc3c2=O)cc1
inhibition (Acanthamoeba castellanii [1]): Active
inhibition (Acanthamoeba castellanii [2]): Active
inhibition at 100 µg/mL (Acanthamoeba castellanii [3]): > 50%
Activity (HaCaT [4]): Non-Toxic
inhibition at 50 µg/mL (Acanthamoeba castellanii [5]): > 50%

Cc1cccc2c(=O)n(-c3ccc(Br)cc3)cnc12
inhibition (Acanthamoeba castellanii [1]): Active
inhibition (Acanthamoeba castellanii [2]): Active
inhibition at 100 µg/mL (Acanthamoeba castellanii [3]): > 50%
Activity (HaCaT [4]): Non-Toxic
inhibition at 50 µg/mL (Acanthamoeba castellanii [5]): > 50%

Cc1cccc2c(=O)n(-c3ccc(F)cc3F)cnc12
inhibition (Acanthamoeba castellanii [1]): Active
inhibition (Acanthamoeba castellanii [2]): Active
inhibition at 100 µg/mL (Acanthamoeba castellanii [3]): > 50%
Activity (HaCaT [4]): Non-Toxic
inhibition (Acanthamoeba castellanii [9]): Active
inhibition at 50 µg/mL (Acanthamoeba castellanii [5]): > 50%

Cc1cccc2c(=O)n(-c3cccc(Br)c3)cnc12
inhibition (Acanthamoeba castellanii [1]): Active
inhibition (Acanthamoeba castellanii [2]): Active
Activity (HaCaT [10]): 11%
inhibition at 100 µg/mL (Acanthamoeba castellanii [3]): > 50%
inhibition at 50 µg/mL (Acanthamoeba castellanii [5]): > 50%

Cc1cccc2c(=O)n(-c3cccc(F)c3)cnc12
inhibition (Acanthamoeba castellanii [1]): Active
inhibition (Acanthamoeba castellanii [2]): Active
inhibition at 100 µg/mL (Acanthamoeba castellanii [3]): > 80%
Activity (HaCaT [4]): Non-Toxic
inhibition at 50 µg/mL (Acanthamoeba castellanii [5]): > 50%

Cc1cccc2c(=O)n(-c3ccc(F)cc3)cnc12
inhibition (Acanthamoeba castellanii [2]): Active
inhibition at 100 µg/mL (Acanthamoeba castellanii [6]): 100%
inhibition at 100 µg/mL (Acanthamoeba castellanii [3]): > 80%
Activity (HaCaT [4]): Non-Toxic
Activity (Acanthamoeba castellanii [7]): Active
Activity (Acanthamoeba castellanii [8]): Active
inhibition at 50 µg/mL (Acanthamoeba castellanii [5]): > 60%

Cc1cc(C)cc(-n2cnc3c(C)cccc3c2=O)c1
inhibition (Acanthamoeba castellanii [1]): Active
inhibition (Acanthamoeba castellanii [2]): Active
inhibition (Acanthamoeba castellanii [11]): inactive
Activity (HaCaT [4]): Non-Toxic
